From article PMC8567357 (ACS Omega, 2021)
Where two headings read alike, the source gives them in different places.

Legend:
[1] = DPPH radical scavenging effect; conditions: for IC50: read-out: DPPH mean IC50
Outline: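 Ethanolic DPPH was mixed with an equal volume of each sample concentration, shaken, and kept 1 h at room temperature in the dark. Residual DPPH absorbance was read at 519 nm against a control without test compound. BHT was the positive control. Scavenging % was calculated from compound and control absorbances. IC50 was taken from the scavenging-versus-concentration plot. Values are means of two determinations ± SD.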

E. coli (ATCC 25922) = test: Antibacterial assay; type: cell-based; conditions: Escherichia coli
Outline: (§1)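 Hospital-collected standard isolates were grown fresh on nutrient agar and suspended in nutrient broth to 0.5 McFarland. Test compound was mixed with 2 × 10⁷ CFU/mL in sterile BHI and shaken 60 min at 37 °C. Samples were serially diluted in BHI, plated, and incubated 24 h at 37 °C. Residual CFU were compared with the initial inoculum. IC50 is the mean of two measurements. Ampicillin was the positive reference.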

[2] = biological target: purified recombinant human LDHA protein (Homo sapiens, UniProt P00338); test: Lactate dehydrogenase; type: biochemical; conditions: for inhibition at 100 µg/mL: read-out: LDHA mean inhibitory % ± SD
[3] = biological target: Pyruvate Dehydrogenase Kinase-1 (PDK-1) (Homo sapiens, UniProt Q15118); test: Pyruvate dehydrogenase kinase; type: biochemical; conditions: for inhibition at 100 µg/mL: read-out: PDK-1 mean inhibitory % ± SD
Outline: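 PDK-1 activity measured by the Kinase-Glo luminescent method. Wells held 10× assay buffer (250 mM Tris–HCl, 50 mM MgCl₂, 5 mM EGTA, 10 mM EDTA, 10 mM DTT), test compound (25–300 μg), and added solutions of PDH E1 (10 μM), ATP (10 μM) and PDK-1 (20 μM) in KCl/K₃PO₄/MgCl₂ buffer. Incubated 30 min at 37 °C, then Kinase-Glo reagent for 10 min at room temperature, and luminescence read. Controls: PBS or 1% DMSO; sodium dichloroacetate 1000 μM as reference. Mean ± SD of two replicates.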

[4] = tested on: Enterococcus faecalis (ATCC 29122); test: Antibacterial assay; type: cell-based; conditions: ATCC29122, read-out: Enterococcus faecalis mean IC50 (μM)
Outline: as §1

Cytotoxicity assay [5] = type: cell-based, human; conditions: human, HCT-116 cells (colorectal cancer cell line)
Outline: (§2)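 ATCC-sourced cells were cultured 24 h at 37 °C in 5% CO₂ with test compound (25, 50, 75, 100, 200, 400 μg) diluted in DMEM with 10% FBS. LDH released into the supernatant was measured by end-point ELISA, with OD read at 550 nm. Controls were 0.1% Triton X-100 (positive) and medium alone (negative). Viability is % OD relative to control, at 100 μg final, mean ± SD (n = 2). IC50 was taken from the viability-versus-concentration plot.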

Cytotoxicity assay [6] = type: cell-based, human; conditions: human, LoVo cells (colorectal cancer cell line)
Outline: as §2

HCT-116 cells = test: Cytotoxicity assay; type: cell-based, human; conditions: for IC50: Homo sapiens
Outline: as §2

LoVo cells = test: Cytotoxicity assay; type: cell-based, human; conditions: for IC50: Homo sapiens, LoVo
Outline: as §2

[7] = ATCC25922, read-out: E. coli mean IC50 (μM)
[8] = ATCC25922, read-out: E. coli mean IC50 (μg/mL) ± SD
[9] = LDHA IC50 (μg/mL) ± SD, mean of two determinations
[10] = PDK1 IC50 (μg/mL) ± SD, mean of two determinations
[11] = HCT-116, read-out: HCT-116 mean IC50 (μM)
[12] = HCT-116, read-out: HCT-116 mean IC50 (μg/mL) ± SD
[13] = read-out: LoVo cells mean IC50 (μM)
[14] = read-out: LoVo cells mean IC50 (μg/mL) ± SD

Chain of Pyruvate Dehydrogenase Kinase-1 (PDK-1) (Q15118 29-436): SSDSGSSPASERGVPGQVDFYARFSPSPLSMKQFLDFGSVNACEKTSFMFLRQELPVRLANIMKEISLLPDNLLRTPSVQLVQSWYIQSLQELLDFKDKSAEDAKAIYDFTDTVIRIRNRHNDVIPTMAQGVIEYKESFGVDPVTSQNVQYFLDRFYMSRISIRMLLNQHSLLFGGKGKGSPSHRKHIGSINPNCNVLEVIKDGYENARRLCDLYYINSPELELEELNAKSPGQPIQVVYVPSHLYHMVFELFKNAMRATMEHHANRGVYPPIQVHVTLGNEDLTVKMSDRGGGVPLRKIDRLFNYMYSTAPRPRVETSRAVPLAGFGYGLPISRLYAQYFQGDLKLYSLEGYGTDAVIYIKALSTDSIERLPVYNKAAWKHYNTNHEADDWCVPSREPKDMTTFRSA

Row | Molecule | DPPH mean IC50 (μg/mL) ± SD [1] | IC50 [1] | IC50 (E. coli (ATCC 25922); [7]) | IC50 (E. coli (ATCC 25922); [8]) | inhibition at 100 µg/mL [2] | inhibition at 100 µg/mL [3] | IC50 [4] | viability at 24 h, 100 μg/mL (Cytotoxicity assay [5]) | IC50 ([2]; LDHA IC50 (μM)) | IC50 [2, 9] | viability at 24 h, 100 μg/mL (Cytotoxicity assay [6]) | IC50 ([3]; PDK1 IC50 (μM)) | IC50 [3, 10] | IC50 (HCT-116 cells; [11]) | IC50 (HCT-116 cells; [12]) | IC50 (LoVo cells; [13]) | IC50 (LoVo cells; [14]) | mean % of viable HCT-116 cell (positive control) (HCT-116 cells; 0.1% in assay medium) | mean % of viable LoVo cells (positive control) (LoVo cells; 0.1% in assay medium)
1 | N#Cc1c(N)sc2c1CCCC2 [1c, 2-amino-4,5,6,7-tetrahydro-benzo[b]thiophene-3-carbonitrile] | 332.5 ± 17.68 µg/mL | 1870 µM | 147 µM | 26.2 ± 1.06 µg/mL | 23.1 ± 3.05% | 11.2 ± 3.18% | 119 µM |  |  |  |  |  |  |  |  |  |  |  | 
2 | CCOC(=O)Nc1sc2c(c1C(=O)OCC)CCC(c1ccccc1)C2 (stereo not drawn) [3a, Ethyl 2-((Ethoxycarbonyl)amino)-6-phenyl-4,5,6,7-tetrahydrobenzo[b]thiophene-3-carboxylate] | 665.0 ± 21.21 µg/mL | 1780 µM | 72.4 µM | 27.1 ± 0.35 µg/mL | 28.8 ± 2.06% | 21.5 ± 2.4% | 102 µM |  |  |  |  |  |  |  |  |  |  |  | 
3 | CCOC(=O)c1c(NC(=O)c2cccs2)sc2c1CCC(c1ccccc1)C2 (stereo not drawn) [3e, Ethyl 6-Phenyl-2-(thiophene-2-carboxamido)-4,5,6,7-tetrahydrobenzo[b] thiophene-3-carboxylate] | 595.0 ± 21.21 µg/mL | 1450 µM | 89.4 µM | 36.8 ± 1.7 µg/mL | 18.4 ± 1.98% | 18.4 ± 1.98% | 90.6 µM |  |  |  |  |  |  |  |  |  |  |  | 
4 | CCOC(=O)c1c(NC(=O)CN2CCOCC2)sc2c1CCC(c1ccccc1)C2 (stereo not drawn) [5a, Ethyl 2-(2-Morpholinoacetamido)-6-phenyl-4,5,6,7-tetrahydrobenzo[b]thiophene-3-carboxylate] | 440.0 ± 28.28 µg/mL | 1030 µM | 62.8 µM | 26.9 ± 0.57 µg/mL | 30.8 ± 1.7% | 41 ± 2.83% | 62.2 µM |  |  |  |  |  |  |  |  |  |  |  | 
5 | Cc1cc(C(C)(C)C)c(O)c(C(C)(C)C)c1 [BHT, butylated hydroxy toluene, reference compound] | 54.0 ± 5.66 µg/mL | 245 µM |  |  |  |  |  |  |  |  |  |  |  |  |  |  |  |  | 
6 | CC1(C)S[C@@H]2[C@H](NC(=O)[C@H](N)c3ccccc3)C(=O)N2[C@H]1C(=O)O [ampicillin, reference compound] |  |  | 58 µM | 20.2 ± 1.77 µg/mL |  |  | 36.5 µM |  |  |  |  |  |  |  |  |  |  |  | 
7 | CCOC(=O)c1c(N)sc2c1CCC(c1ccccc1)C2 (stereo not drawn) [compound 1a, 2-amino-6-phenyl-4,5,6,7-tetrahydrobenzo[b]thiophene-3-carboxylic acid ethyl ester] | 390.5 ± 13.44 µg/mL | 1300 µM | 82.6 µM | 24.9 ± 0.99 µg/mL | 19.2 ± 3.18% | 12.3 ± 1.91% | 146 µM |  |  |  |  |  |  |  |  |  |  |  | 
8 | N#Cc1c(N)sc2c1CCC(c1ccccc1)C2 (stereo not drawn) [compound 1b, 2-amino-6-phenyl-4,5,6,7-tetrahydrobenzo[b]thiophene-3-carbonitrile] | 110.0 ± 14.14 µg/mL | 432 µM |  |  | 74.1 ± 2.97% | 87 ± 2.83% | 83.4 µM | 53.5 ± 2.12% | 252 µM | 252 µM | 56.5 ± 0.71% | 224 µM | 224 µM |  |  |  |  |  | 
9 | CCOC(=O)Nc1sc2c(c1C#N)CCC(c1ccccc1)C2 (stereo not drawn) [compound 3b, Ethyl (3-Cyano-6-phenyl-4,5,6,7-tetrahydrobenzo[b]thiophen-2-yl)carbamate] | 130.0 ± 14.14 µg/mL | 398 µM |  |  | 19.3 ± 0.85% | 51.5 ± 3.54% | 83.5 µM | 28 ± 1.41% | 892 µM | 891 µM | 35.5 ± 2.12% | 302 µM | 302 µM | 218 µM | 71 ± 2.83 µg/mL | 250 µM | 81.5 ± 3.54 µg/mL |  | 
10 | N#Cc1c(N2C(=O)CCC2=O)sc2c1CCC(c1ccccc1)C2 (stereo not drawn) [compound 7, 2-(2,5-Dioxopyrrolidin-1-yl)-6-phenyl-4,5,6,7-tetrahydrobenzo[b]thiophene-3-carbonitrile] | 222.5 ± 17.68 µg/mL | 661 µM | 82.9 µM | 27.9 ± 2.26 µg/mL | 48.8 ± 5.3% | 35.9 ± 4.1% | 83.5 µM | 47.2 ± 1.06% | 276 µM | 276 µM | 51.5 ± 2.12% | 428 µM | 428 µM | 288 µM | 97 ± 2.83 µg/mL | 323 µM | 108 ± 3.54 µg/mL |  | 
11 | CN(C)C=Nc1sc2c(c1C#N)CCC(c1ccccc1)C2 (stereo not drawn) [compound 9, N′-(3-Cyano-6-phenyl-4,5,6,7-tetrahydrobenzo[b]thiophen-2-yl)-N,N-dimethyl Formamidine] | 210.0 ± 28.28 µg/mL | 679 µM | 94.9 µM | 29.4 ± 1.2 µg/mL | 32.6 ± 2.33% | 36.5 ± 2.12% | 111 µM | 69 ± 1.41% |  |  | 71.8 ± 2.55% |  |  | 524 µM | 162 ± 4.24 µg/mL | 642 µM | 198 ± 4.95 µg/mL |  | 
12 | COc1ccc(C=Nc2sc3c(c2C#N)CCCC3)cc1O [compound 11, 2-((3-Hydroxy-4-methoxybenzylidene)amino)-4,5,6,7-tetrahydrobenzo[b]thiophene-3-carbonitrile] | 332.5 ± 17.68 µg/mL | 1060 µM | 181 µM | 56.6 ± 1.98 µg/mL | 29.6 ± 1.98% | 23.7 ± 2.4% | 126 µM | 60.5 ± 2.12% |  |  | 63.8 ± 1.77% |  |  | 403 µM | 126 ± 4.25 µg/mL | 474 µM | 148 ± 4.24 µg/mL |  | 
13 | Triton X-100 [reference compound] |  |  |  |  |  |  |  |  |  |  |  |  |  |  |  |  |  | 0.00% | 0.00%
